Where “and” joins values, the source holds several entries; their conditions need not be identical. Identical values can stand only once.
Assays:
Assay type in all cases: toxicity, cell-based
[1] = system: Fibroblast; experiment: Multiplex assay against human fibroblast; conditions: number of replicates 2
Summary of the method: (§1)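 Four dyes were applied at seeding to live cells: Hoechst33342, BioTracker Green Microtubule Cytoskeleton Dye, MitoTracker Red and Annexin V Alexa Fluor 680. Imaging after compound addition used a CQ1 microscope at 37°C and 5% CO2. CellPathfinder machine-learning gating then sorted cells into Hoechst high-intensity objects or normal cells, normal cells into healthy, pyknosed or fragmented nuclei, and pyknosed cells into mitotic or apoptotic, with tubulin, mitochondrial-mass and membrane-permeability phenotypes given as per cents of healthy-nucleus cells.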

[2] = system: HEK-293T; experiment: Multiplex assay against HEK293T; conditions: human, number of replicates 2; summary of the method: as §1
[3] = system: U2OS; experiment: Multiplex assay against U2OS; conditions: human, number of replicates 2; summary of the method: as §1
[4] = 12 h, 1 µM, compound concentration 1 uM
[5] = 12 h, 10 µM, compound concentration 10 uM
[6] = 24 h, 1 µM, compound concentration 1 uM
[7] = 24 h, 10 µM, compound concentration 10 uM
[8] = 48 h, 1 µM, compound concentration 1 uM
[9] = 48 h, 10 µM, compound concentration 10 uM

COc1cc(N2CCN(C)CC2)ccc1Nc1ncc2c(n1)N(C)c1ccccc1C(=O)N2CC(F)(F)F
Population Apoptotic (%) [1, 4]: 50% and 44%
Population Fragmented Nuclei (%) [1, 4]: 14% and 10%
Population Healthy Nuclei (%) [1, 4]: 74% and 76%
Population Hoechst High Intensity Objects (%) [1, 4]: 0%
Population Membrane Permeable-Phenotype (%) [1, 4]: 1% and 2%
Population Mitochondria Different-Phenotype (%) [1, 4]: 1%
Population Mitotic Cells (%) [1, 4]: 50% and 55%
Population Normal (%) [1, 4]: 100%
Population Pyknosed Nuclei (%) [1, 4]: 10% and 13%
Population Tubulin-Different-Phenotype (%) [1, 4]: 32% and 20%
Total Cell Count [1, 4]: 214 and 269
Population Apoptotic (%) [1, 5]: 27% and 35%
Population Fragmented Nuclei (%) [1, 5]: 45% and 17%
Population Healthy Nuclei (%) [1, 5]: 40% and 66%
Population Hoechst High Intensity Objects (%) [1, 5]: 4% and 0%
Population Membrane Permeable-Phenotype (%) [1, 5]: 1% and 3%
Population Mitochondria Different-Phenotype (%) [1, 5]: 7% and 11%
Population Mitotic Cells (%) [1, 5]: 72% and 64%
Population Normal (%) [1, 5]: 95% and 100%
Population Pyknosed Nuclei (%) [1, 5]: 14% and 16%
Population Tubulin-Different-Phenotype (%) [1, 5]: 57% and 67%
Total Cell Count [1, 5]: 330 and 243
Population Apoptotic (%) [1, 6]: 75% and 29%
Population Fragmented Nuclei (%) [1, 6]: 17% and 18%
Population Healthy Nuclei (%) [1, 6]: 77% and 73%
Population Hoechst High Intensity Objects (%) [1, 6]: 0%
Population Membrane Permeable-Phenotype (%) [1, 6]: 1%
Population Mitochondria Different-Phenotype (%) [1, 6]: 1% and 3%
Population Mitotic Cells (%) [1, 6]: 25% and 70%
Population Normal (%) [1, 6]: 99% and 100%
Population Pyknosed Nuclei (%) [1, 6]: 5% and 8%
Population Tubulin-Different-Phenotype (%) [1, 6]: 33% and 18%
Total Cell Count [1, 6]: 241 and 300
Population Apoptotic (%) [1, 7]: 62% and 44%
Population Fragmented Nuclei (%) [1, 7]: 41% and 15%
Population Healthy Nuclei (%) [1, 7]: 47% and 69%
Population Hoechst High Intensity Objects (%) [1, 7]: 5% and 0%
Population Membrane Permeable-Phenotype (%) [1, 7]: 2%
Population Mitochondria Different-Phenotype (%) [1, 7]: 27% and 34%
Population Mitotic Cells (%) [1, 7]: 37% and 55%
Population Normal (%) [1, 7]: 94% and 100%
Population Pyknosed Nuclei (%) [1, 7]: 10% and 15%
Population Tubulin-Different-Phenotype (%) [1, 7]: 69% and 78%
Total Cell Count [1, 7]: 294 and 218
Population Apoptotic (%) [1, 8]: 70% and 45%
Population Fragmented Nuclei (%) [1, 8]: 23% and 16%
Population Healthy Nuclei (%) [1, 8]: 72% and 77%
Population Hoechst High Intensity Objects (%) [1, 8]: 0%
Population Membrane Permeable-Phenotype (%) [1, 8]: 2% and 1%
Population Mitochondria Different-Phenotype (%) [1, 8]: 1%
Population Mitotic Cells (%) [1, 8]: 30% and 55%
Population Normal (%) [1, 8]: 100% and 99%
Population Pyknosed Nuclei (%) [1, 8]: 4% and 6%
Population Tubulin-Different-Phenotype (%) [1, 8]: 17% and 10%
Total Cell Count [1, 8]: 249 and 315
Population Apoptotic (%) [1, 9]: 76% and 79%
Population Fragmented Nuclei (%) [1, 9]: 42% and 17%
Population Healthy Nuclei (%) [1, 9]: 50% and 72%
Population Hoechst High Intensity Objects (%) [1, 9]: 4% and 1%
Population Membrane Permeable-Phenotype (%) [1, 9]: 0% and 4%
Population Mitochondria Different-Phenotype (%) [1, 9]: 28% and 18%
Population Mitotic Cells (%) [1, 9]: 23% and 20%
Population Normal (%) [1, 9]: 95% and 98%
Population Pyknosed Nuclei (%) [1, 9]: 7% and 10%
Population Tubulin-Different-Phenotype (%) [1, 9]: 68% and 71%
Total Cell Count [1, 9]: 288 and 232
Population Apoptotic (%) [2, 4]: 31% and 35%
Population Fragmented Nuclei (%) [2, 4]: 3% and 2%
Population Healthy Nuclei (%) [2, 4]: 87% and 86%
Population Hoechst High Intensity Objects (%) [2, 4]: 5% and 6%
Population Membrane Permeable-Phenotype (%) [2, 4]: 3%
Population Mitochondria Different-Phenotype (%) [2, 4]: 20% and 16%
Population Mitotic Cells (%) [2, 4]: 68% and 64%
Population Normal (%) [2, 4]: 94% and 93%
Population Pyknosed Nuclei (%) [2, 4]: 9% and 10%
Population Tubulin-Different-Phenotype (%) [2, 4]: 86% and 78%
Total Cell Count [2, 4]: 866 and 792
Population Apoptotic (%) [2, 5]: 55% and 51%
Population Fragmented Nuclei (%) [2, 5]: 1% and 3%
Population Healthy Nuclei (%) [2, 5]: 81% and 83%
Population Hoechst High Intensity Objects (%) [2, 5]: 13% and 12%
Population Membrane Permeable-Phenotype (%) [2, 5]: 5% and 4%
Population Mitochondria Different-Phenotype (%) [2, 5]: 49% and 52%
Population Mitotic Cells (%) [2, 5]: 44% and 48%
Population Normal (%) [2, 5]: 86% and 87%
Population Pyknosed Nuclei (%) [2, 5]: 16% and 13%
Population Tubulin-Different-Phenotype (%) [2, 5]: 95%
Total Cell Count [2, 5]: 412 and 483
Population Apoptotic (%) [2, 6]: 27% and 32%
Population Fragmented Nuclei (%) [2, 6]: 3% and 5%
Population Healthy Nuclei (%) [2, 6]: 90% and 86%
Population Hoechst High Intensity Objects (%) [2, 6]: 7%
Population Membrane Permeable-Phenotype (%) [2, 6]: 2%
Population Mitochondria Different-Phenotype (%) [2, 6]: 8% and 9%
Population Mitotic Cells (%) [2, 6]: 72% and 67%
Population Normal (%) [2, 6]: 92%
Population Pyknosed Nuclei (%) [2, 6]: 5% and 7%
Population Tubulin-Different-Phenotype (%) [2, 6]: 68%
Total Cell Count [2, 6]: 1356 and 1127
Population Apoptotic (%) [2, 7]: 42% and 49%
Population Fragmented Nuclei (%) [2, 7]: 3% and 4%
Population Healthy Nuclei (%) [2, 7]: 80% and 83%
Population Hoechst High Intensity Objects (%) [2, 7]: 6% and 11%
Population Membrane Permeable-Phenotype (%) [2, 7]: 2% and 1%
Population Mitochondria Different-Phenotype (%) [2, 7]: 60% and 59%
Population Mitotic Cells (%) [2, 7]: 57% and 50%
Population Normal (%) [2, 7]: 93% and 88%
Population Pyknosed Nuclei (%) [2, 7]: 16% and 12%
Population Tubulin-Different-Phenotype (%) [2, 7]: 95%
Total Cell Count [2, 7]: 451 and 561
Population Fragmented Nuclei (%) [2, 8]: 10% and 14%
Population Healthy Nuclei (%) [2, 8]: 86% and 82%
Population Hoechst High Intensity Objects (%) [2, 8]: 11% and 10%
Population Membrane Permeable-Phenotype (%) [2, 8]: 4% and 6%
Population Mitochondria Different-Phenotype (%) [2, 8]: 2% and 0%
Population Mitotic Cells (%) [2, 8]: 82% and 95%
Population Normal (%) [2, 8]: 88% and 89%
Population Pyknosed Nuclei (%) [2, 8]: 3%
Population Tubulin-Different-Phenotype (%) [2, 8]: 51% and 48%
Total Cell Count [2, 8]: 2136 and 2988
Population Apoptotic (%) [2, 9]: 50% and 55%
Population Fragmented Nuclei (%) [2, 9]: 4% and 5%
Population Healthy Nuclei (%) [2, 9]: 79% and 83%
Population Hoechst High Intensity Objects (%) [2, 9]: 8% and 11%
Population Membrane Permeable-Phenotype (%) [2, 9]: 7% and 11%
Population Mitochondria Different-Phenotype (%) [2, 9]: 37% and 31%
Population Mitotic Cells (%) [2, 9]: 50% and 44%
Population Normal (%) [2, 9]: 91% and 88%
Population Pyknosed Nuclei (%) [2, 9]: 15% and 11%
Population Tubulin-Different-Phenotype (%) [2, 9]: 91% and 94%
Total Cell Count [2, 9]: 580 and 656
Population Apoptotic (%) [3, 4]: 80% and 51%
Population Fragmented Nuclei (%) [3, 4]: 11% and 4%
Population Healthy Nuclei (%) [3, 4]: 76% and 82%
Population Hoechst High Intensity Objects (%) [3, 4]: 0%
Population Membrane Permeable-Phenotype (%) [3, 4]: 3%
Population Mitotic Cells (%) [3, 4]: 20% and 48%
Population Normal (%) [3, 4]: 100% and 99%
Population Pyknosed Nuclei (%) [3, 4]: 11% and 12%
Population Tubulin-Different-Phenotype (%) [3, 4]: 21% and 22%
Population Apoptotic (%) [3, 5]: 64% and 53%
Population Healthy Nuclei (%) [3, 5]: 45% and 78%
Population Hoechst High Intensity Objects (%) [3, 5]: 0%
Population Membrane Permeable-Phenotype (%) [3, 5]: 17% and 28%
Population Mitochondria Different-Phenotype (%) [3, 5]: 58% and 54%
Population Mitotic Cells (%) [3, 5]: 35% and 46%
Population Normal (%) [3, 5]: 100%
Population Pyknosed Nuclei (%) [3, 5]: 37% and 19%
Population Tubulin-Different-Phenotype (%) [3, 5]: 88% and 85%
Population Apoptotic (%) [3, 6]: 66% and 68%
Population Healthy Nuclei (%) [3, 6]: 69% and 83%
Population Hoechst High Intensity Objects (%) [3, 6]: 0%
Population Membrane Permeable-Phenotype (%) [3, 6]: 3% and 1%
Population Mitochondria Different-Phenotype (%) [3, 6]: 18% and 19%
Population Mitotic Cells (%) [3, 6]: 33% and 31%
Population Normal (%) [3, 6]: 100% and 99%
Population Pyknosed Nuclei (%) [3, 6]: 15% and 13%
Population Tubulin-Different-Phenotype (%) [3, 6]: 11% and 30%
Population Apoptotic (%) [3, 7]: 73%
Population Fragmented Nuclei (%) [3, 7]: 15% and 6%
Population Healthy Nuclei (%) [3, 7]: 39% and 55%
Population Hoechst High Intensity Objects (%) [3, 7]: 0%
Population Membrane Permeable-Phenotype (%) [3, 7]: 30% and 44%
Population Mitochondria Different-Phenotype (%) [3, 7]: 69% and 73%
Population Mitotic Cells (%) [3, 7]: 26%
Population Normal (%) [3, 7]: 100%
Population Pyknosed Nuclei (%) [3, 7]: 45% and 37%
Population Tubulin-Different-Phenotype (%) [3, 7]: 92% and 95%
Population Apoptotic (%) [3, 8]: 66% and 72%
Population Healthy Nuclei (%) [3, 8]: 62% and 84%
Population Hoechst High Intensity Objects (%) [3, 8]: 0%
Population Membrane Permeable-Phenotype (%) [3, 8]: 2% and 3%
Population Mitochondria Different-Phenotype (%) [3, 8]: 2% and 11%
Population Mitotic Cells (%) [3, 8]: 33% and 27%
Population Normal (%) [3, 8]: 100% and 99%
Population Pyknosed Nuclei (%) [3, 8]: 22% and 12%
Population Tubulin-Different-Phenotype (%) [3, 8]: 29% and 37%
Population Apoptotic (%) [3, 9]: 83% and 86%
Population Fragmented Nuclei (%) [3, 9]: 26% and 11%
Population Hoechst High Intensity Objects (%) [3, 9]: 2% and 0%
Population Membrane Permeable-Phenotype (%) [3, 9]: 85% and 66%
Population Mitochondria Different-Phenotype (%) [3, 9]: 71% and 74%
Population Mitotic Cells (%) [3, 9]: 16% and 13%
Population Normal (%) [3, 9]: 97% and 99%
Population Pyknosed Nuclei (%) [3, 9]: 57% and 34%
Population Tubulin-Different-Phenotype (%) [3, 9]: 100% and 94%
